# In ChEMBL document CHEMBL3352613, “Crystal Structures and Structure-Activity Relationships of Imidazothiazole Derivatives as IDO1 Inhibitors” (ACS Med Chem Lett, 2014):
# Molecular target: Indoleamine 2,3-dioxygenase 1 (Homo sapiens, UniProt P14902)
# Experiment: Inhibition of human IDO1 assessed as reduction in convertion of N-formylkynurenine to kynurenine incubated for 30 mins
# Outline: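 IC50 values were taken as the mean of at least two independent assays.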
# Indoleamine 2,3-dioxygenase 1, sequence (P14902 whole entry): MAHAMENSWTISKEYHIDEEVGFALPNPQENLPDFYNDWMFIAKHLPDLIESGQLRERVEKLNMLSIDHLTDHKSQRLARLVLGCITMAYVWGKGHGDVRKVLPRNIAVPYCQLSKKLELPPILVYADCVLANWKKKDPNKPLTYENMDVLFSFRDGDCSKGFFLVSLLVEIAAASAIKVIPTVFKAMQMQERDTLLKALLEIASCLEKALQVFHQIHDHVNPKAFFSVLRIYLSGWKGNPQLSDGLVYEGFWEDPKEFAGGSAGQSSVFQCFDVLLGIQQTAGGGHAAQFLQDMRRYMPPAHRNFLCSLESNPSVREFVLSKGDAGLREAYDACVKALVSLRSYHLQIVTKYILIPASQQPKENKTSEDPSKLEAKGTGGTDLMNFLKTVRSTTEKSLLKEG
row,SMILES,IC50
1,O=C(NCc1ccccc1)NCc1cnc2scc(-c3ccc(Br)cc3)n12,0.75 µM
2,CCOC(=O)c1cnc2scc(-c3cccc(C)c3)n12,> 100 µM
3,Cc1ccc(-c2csc3ncc(C(=O)NCCc4ccc5c(c4)OCO5)n23)cc1,3.6 µM
4,O=C(NCc1cnc2scc(-c3ccc(Br)cc3)n12)NC1CCCCC1,1.8 µM
5,CCOC(=O)c1cnc2scc(C3=CCCCC3)n12,> 100 µM
6,CCOC(=O)c1cnc2scc(Cc3ccccc3)n12,> 100 µM
7,CCOC(=O)c1cnc2sc3ccccc3n12,> 100 µM
8,CCOC(=O)c1cnc2scc(-c3ccc(Cl)cc3)n12,8.1 µM
9,Cc1ccc(-c2csc3nnc(SCC(=O)Nc4ccc5c(c4)OCO5)n23)cc1,3 µM
10,N#Cc1ccc(NC(=O)NCc2cnc3scc(-c4ccc(Br)cc4)n23)cc1,0.077 µM
11,CCOC(=O)c1cnc2scc(-c3ccc(OC)cc3)n12,56 µM
12,CCOC(=O)c1cnc2scc(-c3ccc(C)cc3)n12,18 µM
13,COc1cccc(NC(=O)NCc2cnc3scc(-c4ccc(Br)cc4)n23)c1,0.16 µM
14,O=C(NCc1cnc2scc(-c3ccc(Br)cc3)n12)Nc1ccc2c(c1)OCO2,0.12 µM
15,CCOC(=O)c1cnc2scc(-c3ccc(CC)cc3)n12,24 µM
16,CCOC(=O)c1cnc2scc(-c3ccc(Br)cc3)n12,5.5 µM
17,Cc1ccc(-c2csc3ncc(C(=O)NCCc4cccc(Cl)c4)n23)cc1,1.9 µM
18,CCOC(=O)c1cnc2scc(-c3ccccc3)n12,> 100 µM
19,Cc1ccc(-c2csc3ncc(C)n23)cc1,1.3 µM
20,Cc1ccc(-c2csc3ncc(C(=O)NCCc4ccccc4)n23)cc1,3.5 µM
21,O=C(NCc1cnc2scc(-c3ccc(Br)cc3)n12)Nc1ccccc1,0.22 µM
22,COc1ccc(NC(=O)NCc2cnc3scc(-c4ccc(Br)cc4)n23)cc1,0.19 µM
23,CCOC(=O)c1cnc2scc(-c3ccccc3C)n12,> 100 µM
